One block for each molecule: values may come before it. Active and inactive are the calls of the source. The rule behind the calls is not given here.
Columns and labels:
Plasmodium falciparum [1] = assay: Antimalarial activity against asexual stage of Plasmodium falciparum Dd2 infected in erythrocytes assessed as reduction in parasite growth incubated for 48 hrs under hypoxic condition by Hoechst 33342 staining based flow cytometry; format: functional, organism-based; settings: Dd2, 48 h
Procedure, shortened: (§1)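 Asexual Dd2 and 3D7 parasites in erythrocytes; DNA content of infected cells measured by Hoechst 33342 staining and FACS. IC50 is the concentration giving 50% of the net fluorescence of untreated control cultures; mean ± SD of n = 3 separate determinations.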

CHO-K1 = assay: Cytotoxicity against CHOK1 cells assessed as reduction in cell viability incubated for 48 hrs by CellTiter 96 aqueous one solution assay; format: cell-based; settings: Cricetulus griseus, CHO-K1, 48 h
Procedure, shortened: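 Cell growth measured by a tetrazolium dye assay. IC50 is the concentration reducing growth by 50% relative to untreated cultures; mean ± SD of n = 3 separate determinations.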

Plasmodium falciparum [2] = assay: Antimalarial activity against asexual stage of Plasmodium falciparum 3D7 infected in erythrocytes assessed as reduction in parasite growth incubated for 48 hrs under hypoxic condition by Hoechst 33342 staining based flow cytometry; format: functional, organism-based; settings: 3D7, 48 h; procedure, shortened: as §1
Plasmodium falciparum [3] = assay: Antimalarial activity against asexual stage of Plasmodium falciparum 3D7 infected in O-positive erythrocytes assessed as reduction in parasite growth incubated for 72 hrs by SYBR Green I dye-based spectrophotometric analysis; format: functional, organism-based; settings: 3D7, 72 h
Plasmodium falciparum [4] = assay: Antimalarial activity against sexual stage of Plasmodium falciparum 3D7 gametocytes assessed as reduction in parasite growth incubated for 3 days by alamar blue staining based assay; format: functional, organism-based; settings: 3D7, 72 h
[5] = Redox cycling activity of the compound […] measured after 45 mins by phenol red reagent based horseradish peroxidase coupled assay
Procedure, shortened: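 Redox cycling EC50 determined by the phenol red horseradish peroxidase assay.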

Plasmodium falciparum [6] = assay: Antimalarial activity against Plasmodium falciparum NF54 late gametocytes transfected with luciferase gene incubated for 48 hrs by luciferase reporter gene assay; format: functional, organism-based; settings: NF54, 48 h
Procedure, shortened: (§2)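 Gametocytes of NF54-Pfs16-GFP-Luc, early (>95% stage II/III) or late (>90% stage IV/V); luciferase read-out. IC50 is the concentration giving 50% reduction of luminescence; mean ± SEM of n = 3 independent biological replicates.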

Plasmodium falciparum [7] = assay: Antimalarial activity against asexual stage of Plasmodium falciparum NF54 assessed as reduction in parasite growth incubated for 96 hrs by SYBR Green I dye-based fluorescence assay; format: functional, organism-based; settings: NF54, 96 h
Procedure, shortened: (§3)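 Asexual NF54, K1 and W2 parasites; proliferation read as SYBR Green I fluorescence. IC50 is the concentration giving 50% of the net SYBR Green I fluorescence of untreated control cultures; mean ± SEM of n = 3 independent biological replicates.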

Plasmodium falciparum [8] = assay: Antimalarial activity against Plasmodium falciparum K1 incubated for 48 hrs by [3H]-hypoxanthine incorporation assay; format: functional, organism-based
Plasmodium falciparum [9] = assay: Antimalarial activity against Plasmodium falciparum NF54 early gametocytes transfected with luciferase gene incubated for 48 hrs by luciferase reporter gene assay; format: functional, organism-based; settings: NF54, 48 h; procedure, shortened: as §2
Plasmodium falciparum [10] = assay: Antimalarial activity against Plasmodium falciparum NF54 incubated for 48 hrs by [3H]-hypoxanthine incorporation assay; format: functional, organism-based
Plasmodium falciparum [11] = assay: Antimalarial activity against asexual stage of Plasmodium falciparum W2 assessed as reduction in parasite growth incubated for 96 hrs by SYBR Green I dye-based fluorescence assay; format: functional, organism-based; settings: W2, 96 h
Plasmodium falciparum [12] = assay: Antimalarial activity against Plasmodium falciparum TM90C2B incubated for 48 hrs by [3H]-hypoxanthine incorporation assay; format: functional, organism-based
Plasmodium falciparum [13] = assay: Antimalarial activity against asexual stage of Plasmodium falciparum K1 assessed as reduction in parasite growth incubated for 96 hrs by SYBR Green I dye-based fluorescence assay; format: functional, organism-based; settings: K1, 96 h; procedure, shortened: as §3
Plasmodium falciparum [14] = assay: Antimalarial activity against asexual stage of Plasmodium falciparum NF54 assessed as reduction in parasite growth at 1 uM incubated for 96 hrs by SYBR Green I dye-based fluorescence assay relative to control; format: functional; design: scale not given: the % may be the effect or the level left

SMILES: CCCCn1c2c([n+](CCCC)c1C)C(=O)c1ccccc1C2=O
IC50 (Plasmodium falciparum [1]): 43.6 nM
IC50 (CHO-K1): 30400 nM
IC50 (Plasmodium falciparum [2]): 50.5 nM

SMILES: CCOc1ccc(N(C(C)=O)C2=C(N(C)C)C(=O)c3ccccc3C2=O)cc1
EC50 (Plasmodium falciparum [3]): 32 nM
EC50 (Plasmodium falciparum [4]): 319 nM

SMILES: CCCn1c2c([n+](C(C)C)c1C)C(=O)c1ccccc1C2=O
Activity [5]: Active
IC50 (Plasmodium falciparum [1]): 8 nM
IC50 (Plasmodium falciparum [6]): 567 nM
IC50 (Plasmodium falciparum [7]): 2.28 nM
IC50 (Plasmodium falciparum [8]): 2.1 nM
IC50 (Plasmodium falciparum [9]): 162 nM
IC50 (CHO-K1): 26800 nM
IC50 (Plasmodium falciparum [10]): 1 nM
IC50 (Plasmodium falciparum [11]): 2.2 nM
IC50 (Plasmodium falciparum [12]): 1.8 nM
IC50 (Plasmodium falciparum [13]): 3.1 nM
IC50 (Plasmodium falciparum [2]): 4 nM

SMILES: CCCn1c2c([n+](C3CC3)c1C)C(=O)c1ccccc1C2=O
IC50 (Plasmodium falciparum [1]): 20.7 nM
IC50 (CHO-K1): 5500 nM
IC50 (Plasmodium falciparum [2]): 331 nM

SMILES: CCCCn1c2c([n+](C3CC3)c1C)C(=O)c1ccccc1C2=O
IC50 (Plasmodium falciparum [1]): 20.8 nM
IC50 (CHO-K1): 10100 nM
IC50 (Plasmodium falciparum [2]): 182 nM

SMILES: O=C1C(O)=C([C@H]2CC[C@H](c3ccc(Cl)cc3)CC2)C(=O)c2ccccc21 [ATOVAQUONE]
IC50 (Plasmodium falciparum [1]): 2.5 nM
IC50 (Plasmodium falciparum [8]): 0.5 nM
IC50 (Plasmodium falciparum [10]): 0.4 nM
IC50 (Plasmodium falciparum [12]): 11500 nM
IC50 (Plasmodium falciparum [2]): 2.8 nM

SMILES: CC[n+]1c2c(n(C(C)C)c1C)C(=O)c1ccccc1C2=O
IC50 (Plasmodium falciparum [1]): 11.7 nM
IC50 (CHO-K1): 15100 nM
IC50 (Plasmodium falciparum [2]): 61.5 nM

SMILES: Cc1n(C)c2c([n+]1C1CC1)C(=O)c1ccccc1C2=O
IC50 (Plasmodium falciparum [1]): 30.4 nM
IC50 (CHO-K1): 3100 nM
IC50 (Plasmodium falciparum [2]): 25.7 nM

IC50 (Plasmodium falciparum [6]): 237 nM
IC50 (Plasmodium falciparum [9]): 370 nM
SMILES: CCCCCCCCCC[n+]1c2c(n(CC(C)C)c1C)C(=O)c1ccccc1C2=O
IC50 (Plasmodium falciparum [7]): 4.96 nM
IC50 (Plasmodium falciparum [11]): 6.1 nM
IC50 (Plasmodium falciparum [13]): 13.3 nM

SMILES: CCCn1c2c([n+](CC)c1C)C(=O)c1ccccc1C2=O
Activity [5]: Active
IC50 (Plasmodium falciparum [1]): 8.4 nM
IC50 (Plasmodium falciparum [6]): 709 nM
IC50 (Plasmodium falciparum [7]): 3.45 nM
IC50 (Plasmodium falciparum [8]): 2.2 nM
IC50 (Plasmodium falciparum [9]): 390 nM
IC50 (CHO-K1): 8200 nM
IC50 (Plasmodium falciparum [10]): 1.2 nM
IC50 (Plasmodium falciparum [11]): 4.94 nM
IC50 (Plasmodium falciparum [12]): 2.2 nM
IC50 (Plasmodium falciparum [13]): 6.5 nM
IC50 (Plasmodium falciparum [2]): 3.7 nM

IC50 (Plasmodium falciparum [6]): 812 nM
IC50 (Plasmodium falciparum [9]): 337 nM
SMILES: Cc1n(CC(C)C)c2c([n+]1CC(C)C)C(=O)c1ccccc1C2=O
IC50 (Plasmodium falciparum [7]): 9.19 nM
IC50 (Plasmodium falciparum [11]): 5.75 nM
IC50 (Plasmodium falciparum [13]): 12.5 nM

IC50 (Plasmodium falciparum [6]): 275 nM
IC50 (Plasmodium falciparum [9]): 181 nM
SMILES: CCCC[n+]1c2c(n(CC(C)C)c1C)C(=O)c1ccccc1C2=O
IC50 (Plasmodium falciparum [7]): 7.2 nM
IC50 (Plasmodium falciparum [11]): 5.1 nM
IC50 (Plasmodium falciparum [13]): 9.85 nM

IC50 (Plasmodium falciparum [6]): 842 nM
IC50 (Plasmodium falciparum [9]): 269 nM
SMILES: CCC[n+]1c2c(n(CC(C)C)c1C)C(=O)c1ccccc1C2=O
IC50 (Plasmodium falciparum [7]): 2.97 nM
IC50 (Plasmodium falciparum [11]): 2.12 nM
IC50 (Plasmodium falciparum [13]): 4.42 nM

IC50 (Plasmodium falciparum [6]): 164 nM
IC50 (Plasmodium falciparum [9]): 39 nM
SMILES: CCCCCCCC[n+]1c2c(n(CC(C)C)c1C)C(=O)c1ccccc1C2=O
IC50 (Plasmodium falciparum [7]): 4.36 nM
IC50 (Plasmodium falciparum [11]): 3.6 nM
IC50 (Plasmodium falciparum [13]): 8.23 nM

Activity [5]: inactive
SMILES: CCn1c(C)nc2c1C(=O)c1ccccc1C2=O
Activity (Plasmodium falciparum [14]): <=50%

Activity [5]: inactive
SMILES: CCCCn1c(C)nc2c1C(=O)c1ccccc1C2=O
Activity (Plasmodium falciparum [14]): <=50%

SMILES: CCOc1ccc(N(C(C)=O)C2=C(NC)C(=O)c3ccccc3C2=O)cc1
EC50 (Plasmodium falciparum [3]): 1 nM
EC50 (Plasmodium falciparum [4]): 122 nM

SMILES: CCn1c2c([n+](C3CC3)c1C)C(=O)c1ccccc1C2=O
IC50 (Plasmodium falciparum [1]): 35 nM
IC50 (CHO-K1): 6600 nM
IC50 (Plasmodium falciparum [2]): 66.1 nM

IC50 (Plasmodium falciparum [6]): 551 nM
IC50 (Plasmodium falciparum [9]): 143 nM
SMILES: CCCCCC[n+]1c2c(n(CC(C)C)c1C)C(=O)c1ccccc1C2=O
IC50 (Plasmodium falciparum [7]): 6.2 nM
IC50 (Plasmodium falciparum [11]): 5.28 nM
IC50 (Plasmodium falciparum [13]): 10 nM

IC50 (Plasmodium falciparum [6]): 1090 nM
IC50 (Plasmodium falciparum [9]): 41 nM
SMILES: Cc1n(CC(C)C)c2c([n+]1C)C(=O)c1ccccc1C2=O
IC50 (Plasmodium falciparum [7]): 1.92 nM
IC50 (Plasmodium falciparum [11]): 1.85 nM
IC50 (Plasmodium falciparum [13]): 3.4 nM

SMILES: CC[n+]1c2c(n(C)c1C)C(=O)c1ccccc1C2=O
IC50 (Plasmodium falciparum [1]): 19.9 nM
IC50 (CHO-K1): 3600 nM
IC50 (Plasmodium falciparum [2]): 8.4 nM

SMILES: Cc1n(C2CC2)c2c([n+]1C1CC1)C(=O)c1ccccc1C2=O
IC50 (Plasmodium falciparum [1]): 38.6 nM
IC50 (CHO-K1): 42500 nM
IC50 (Plasmodium falciparum [2]): 41.5 nM
